Measured values from ChEMBL document CHEMBL4610124, “Novel Thienopyrimidine Inhibitors of Leishmania N-Myristoyltransferase with On-Target Activity in Intracellular Amastigotes” (J Med Chem, 2020).

Experiments:
[1] = Inhibition of Leishmania major NMT using p60 SRC(2 to […]) as substrate by CPM dye based fluorescence assay
[2] = biological target: T1, Glycylpeptide N-tetradecanoyltransferase 1 (Homo sapiens, UniProt P30419); assay type: ADME
T1 sequence (P30419 whole entry): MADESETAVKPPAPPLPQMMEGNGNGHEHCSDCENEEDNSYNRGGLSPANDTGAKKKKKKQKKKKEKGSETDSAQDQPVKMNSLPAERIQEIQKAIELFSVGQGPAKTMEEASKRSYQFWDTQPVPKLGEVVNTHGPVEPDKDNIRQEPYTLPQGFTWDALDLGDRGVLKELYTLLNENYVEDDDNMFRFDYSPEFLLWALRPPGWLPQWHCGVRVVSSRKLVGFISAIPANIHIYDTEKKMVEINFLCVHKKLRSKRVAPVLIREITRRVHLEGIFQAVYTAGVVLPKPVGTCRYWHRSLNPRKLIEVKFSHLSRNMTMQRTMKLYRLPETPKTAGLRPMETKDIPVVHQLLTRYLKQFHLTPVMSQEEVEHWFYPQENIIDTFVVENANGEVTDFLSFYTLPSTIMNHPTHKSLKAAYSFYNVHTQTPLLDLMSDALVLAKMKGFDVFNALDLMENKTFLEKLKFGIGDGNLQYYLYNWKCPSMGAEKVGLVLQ

[3] = system: human NMT1 versus Leishmania donovani NMT; test: Selectivity ratio of IC50 for human NMT1 to IC50 for Leishmania donovani NMT; assay type: toxicity; conditions: read-out: Ratio IC50
Outline: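 Ratio of IC₅₀ for HsNMT1 to IC₅₀ for LdNMT. Both were measured in a fluorogenic CPM assay, in which coenzyme A released by acyl transfer is detected with the thiol-reactive dye CPM.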

[4] = Inhibition of Leishmania donovani NMT using p60 SRC(2 to […]) as substrate by CPM dye based fluorescence assay
Leishmania donovani [5] = test: Antileishmanial activity against Leishmania donovani MHOM/ET/67/HU3 intracellular amastigotes measured after 72 hrs by alamar blue dye based fluorescence assay; assay type: functional, organism-based; conditions: MHOM/ET/67/HU3, 72 h
Outline: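 Ex vivo L. donovani LV9 amastigotes, kept by serial passage in Rag-2−/− mice, isolated from infected spleens by homogenization and saponin lysis. Plated at 4 × 10⁵ per well in RPMI with 20% heat-inactivated FCS, adenine, 20 mM MES (pH 5.5), hemin, biopterin and biotin.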

Leishmania donovani [6] = test: Effect on total NMT expression in Leishmania donovani MHOM/ET/67/HU3 intracellular amastigotes after 12 hrs in presence of YnMyr by Western blot analysis; assay type: ADME, organism-based
Outline: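 Amastigotes from spleens of Rag-2−/− mice, isolated by saponin lysis, seeded at 7.5 × 10⁷/mL in RPMI/10% FCS with inhibitor for 1 h at 37 °C. Then resuspended in fresh medium with inhibitor plus YnMyr (50 μM final) for 12 h. Lysates were click-labelled and run on SDS-PAGE, then immunoblotted with anti-LdNMT antibody.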

SMILES	IC50 [1] [µM]	IC50 [4] [µM]	IC50 [2] [µM]	selectivity ratio [3]	EC50 (Leishmania donovani [5]) [µM]	Activity (Leishmania donovani [6])
COCCN(C)c1nc(N(C)CCCN(C)C)nc2ccsc12		44				
CCN(C)c1nc(N(C)C2CCNCC2)nc2ccc(S(=O)(=O)Nc3c(C)nn(C)c3C)cc12			1.7	5.2		
CN(C)CCCN(C)c1nc(N(C)CCC#N)c2ccccc2n1	2.1				> 50	
CN1CCC(N(C)c2nc(N(C)CCC#N)c3ccccc3n2)C1 (centres undefined)		9.5			6.6	Non-Toxic
CN(CCC#N)c1nc(N(C)C2CCN(Cc3ccccc3)CC2)nc2ccsc12		27				
CN(CCC#N)c1nc(N(C)C2CCNC2)nc2ccccc12 (centres undefined)	4.9	5.8				
CN(C)CCCN(C)c1nc(N(C)CCO)c2sccc2n1	36	22				
CN(c1nc(N2CCC[C@H]2CC#N)c2sccc2n1)C1CCNCC1		0.21	1.6	7.8		
CN(C)CCCN(C)c1nc(N(C)CCC(N)=O)c2sccc2n1	13				> 50	
CN1CCC(N(C)c2nc(N3CCC[C@H]3CC#N)c3sccc3n2)CC1		0.15	> 100	> 660	19	
COc1ccc2nc(N(C)C3CCN(C)CC3)nc(N(C)CCC#N)c2c1		0.5	> 100	> 200		
CN1CCC(N(C)c2nc(N(C)CCC#N)c3sccc3n2)CC1	0.2	0.34	5.7			Non-Toxic
CCN1CCC(N(C)c2nc(N(C)CCC#N)c3ccccc3n2)CC1	0.95	0.97			> 50	
CN1CCC(N(C)c2nc(N(C)CCC#N)c3sc(C(C)(C)C)cc3n2)C1 (centres undefined)						Non-Toxic
CN(CCC#N)c1nc(N(CCO)C2CCNCC2)nc2ccccc12	8.2					
COC[C@@H]1CCCN1c1nc(N(C)C2CCN(C)CC2)nc2ccsc12		0.87	> 100	> 120	26	
COC[C@@H]1CCCN1c1nc(N(C)C2CCNCC2)nc2ccsc12		4.3	5	1.2		
CN(CCC#N)c1nc(N(C)C2CCNCC2)nc2ccccc12	1.1		> 100		> 50	
CN1CCC(N(C)c2nc(N(C)CCC#N)c3cc(Br)ccc3n2)C1 (centres undefined)		5.5	> 100	> 18		
CN(CCC#N)c1nc(N(C)[C@H]2C[C@H]3CC[C@@H](C2)N3C)nc2ccccc12	13	16	> 100		> 50	
CCN(C)c1nc(N(C)C2CCN(C)CC2)nc2ccsc12	0.73		7.9		> 50	
CN(C)CCCN(C)c1nc(N2CCC[C@H]2CO)c2sccc2n1	19				> 50	
CN1CCC(N(C)c2nc(N(C)CCC#N)c3sc(C(C)(C)C)cc3n2)CC1	0.042	0.046	0.55			
CC(C)CN1CCC(N(C)c2nc(N(C)CCC#N)c3sccc3n2)CC1		4	> 100	> 25		
CCN(C)c1nc(N(C)C2CCN(Cc3ccccc3)CC2)nc2ccsc12		> 100				
CN(CCC#N)c1nc(N(C)C2CCNCC2)nc2ccsc12		0.5	11	22	> 50	
CCN(C)c1nc(N(C)C2CCN(C)CC2)nc2ccc(S(=O)(=O)Nc3c(C)nn(C)c3C)cc12		0.2	2.3	11		
CN(CCC#N)c1nc(N(C)C2CCNC2)nc2cc(C(C)(C)C)sc12 (centres undefined)		5.5	> 100	> 18	21	
CN1CCC(N(C)c2nc(N(C)CCC#N)c3cc(Br)ccc3n2)CC1		0.95	> 100	> 20		

The next lines start with results.

IC50 [1] [µM]	IC50 [4] [µM]	SMILES	IC50 [2] [µM]	selectivity ratio [3]	EC50 (Leishmania donovani [5]) [µM]	Activity (Leishmania donovani [6])
13		CCN(C)c1nc(N(C)CCCN(C)C)nc2ccsc12	> 100	> 8		
2.7	0.15 to 0.59	CN(C)CCCN(C)c1nc(N(C)CCC#N)c2sccc2n1	> 100	> 170	> 50	
	0.39	CN(C)CCCN(C)c1nc(N(C)CCC#N)c2cc(-c3ccccc3)ccc2n1	> 100	> 260		
	> 100	CN(C)CCCN(C)c1nccc(N(C)CCC#N)n1	> 100			
	30	CN1CCN(c2nc(N(C)CCC#N)c3sccc3n2)CC1				
	2.4	CN(C)CCCN(C)c1nc(N(C)CCC#N)c2cccnc2n1	> 100	> 42		
0.16	0.36	CN(C)CCCN(C)c1nc(N(C)CCC#N)c2sc(C(C)(C)C)cc2n1			37	
	> 100	CN(CCC#N)c1nc(N(C)C2CCN(Cc3ccccc3)C2)nc2ccsc12 (centres undefined)				
	> 100	CN(C)CCCN(C)c1nc(N(C)CCC#N)c2c(ncn2C)n1	> 100			
	> 100	CN(CCCN(C)c1nc(N(C)CCC#N)c2sccc2n1)Cc1ccccc1				
	6.6	COc1ccc(-c2ccc3nc(N(C)CCCN(C)C)nc(N(C)CCC#N)c3c2)c(C)c1	> 100	> 15		
	> 100	CC(C)CN(C)CCCN(C)c1nc(N(C)CCC#N)c2sccc2n1				
	> 100	CN(CCC#N)c1nc(N(C)C2CCOCC2)nc2ccsc12				
	23	COCCN(C)c1nc(N2CCN(C)CC2)nc2ccsc12				
	7.8	CN(CCC#N)c1nc(N(C)C2CCN(Cc3ccccc3)C2)nc2cc(C(C)(C)C)sc12 (centres undefined)				
	54	CN(C)CCCN(C)c1nc(N(C)CCC(=O)N(C)C)c2sccc2n1				
	> 100	CN(C)CCCN(C)c1ncc2sccc2n1				
40		CN(C)CCCN(C)c1nc(N(C)CCCO)c2sccc2n1			> 50	
	> 100	CC(=O)N(C)CCN(C)c1nc(N(C)CCCN(C)C)nc2ccsc12	> 100			
	> 100	CN(CCCO)c1nc(N(C)CCC#N)c2sccc2n1				
	0.67	Cc1ccccc1-c1ccc2nc(N(C)CCCN(C)C)nc(N(C)CCC#N)c2c1	> 100	> 150		
	0.35	CN(C)CCCN(C)c1nc(N(C)CCC#N)c2cc(Br)ccc2n1			17	
	28	CN(CCC#N)c1nc(N2CCNCC2)nc2ccsc12				
	1.8	COc1ccc2nc(N(C)CCCN(C)C)nc(N(C)CCC#N)c2c1	> 100	> 56		
	5.2	CNCCCN(C)c1nc(N(C)CCC#N)c2sccc2n1				
	0.23	CCN(C)c1nc(N(C)CCCN(C)C)nc2ccc(S(=O)(=O)Nc3c(C)nn(C)c3C)cc12	1.1	4.6		
	9.5	COc1ccc2c(N(C)CCC#N)nc(N(C)CCCN(C)C)nc2c1				
